Results reported in ChEMBL document CHEMBL1914438, “Synthesis and biological activity of novel N-cycloalkyl-(cycloalkylaryl)-2-[(3-R-2-oxo-2H-[1,2,4]triazino[2,3-c]quinazoline-6-yl)thio]acetamides” (2011).
The source made the active and inactive calls. The rule behind the calls is not given here.

How the values were obtained:
[1] = tested on: SR; assay: Cytotoxicity against human SR cells assessed as cell growth at 10^-5 M after 48 hrs by SRB assay; format: functional; details: read-out: Activity
How it was run: (§1)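 NCI human tumor cell line panel from nine cancer types. Each line was inoculated and preincubated 24–48 h, then exposed to a single concentration (10^-5 M) for 48 h. Growth was read by sulforhodamine B protein staining, measured spectrophotometrically. Value reported as percent growth of treated cells relative to untreated controls.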

[2] = tested on: MDA-MB-231; assay: Cytotoxicity against human MDA-MB-231 cells assessed as cell growth at 10^-5 M after 48 hrs by SRB assay; format: functional; details: MDA-MB-231, 48 h, read-out: Activity
How it was run: (§2)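 NCI 60-cell-line one-dose primary screen: cells inoculated and preincubated 24–48 h, then test agent added at a single 10^-5 M concentration for a further 48 h. Endpoint is sulforhodamine B protein staining read spectrophotometrically. Reported as percent growth relative to untreated control cells.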

[3] = tested on: Photobacterium leiognathi; assay: Antibacterial activity against Photobacterium leiognathi Sh1 assessed as inhibition of bacterial luminescence at 0.025 mg/mL after 10 mins by bioluminometry-based chronic action test; format: functional; parameters: scale not given: the % may be the effect or the level left; details: in the assay text read “after 16 to 18 hrs” for “after 10 mins”
How it was run: (§3)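 Chronic (growth plus luminescence) test with P. leiognathi Sh1 at 10^5 cells/mL in chloride solution, compounds added in DMSO. After 10 min at 25 °C, growth medium added at 1:50 and the mix incubated 16–18 h at 30 °C. Luminescence then measured by bioluminometer as % of untreated control. Tetracycline reference.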

[4] = tested on: CCRF-CEM; assay: Cytotoxicity against human CCRF-CEM cells assessed as cell growth at 10^-5 M after 48 hrs by SRB assay; format: functional; details: read-out: Activity; how it was run: as §2
[5] = tested on: Staphylococcus aureus; assay: Antibacterial activity against Staphylococcus aureus at 1 to 5 mg/mL after 24 hrs by stiff-plate agar-diffusion method; format: functional, organism-based
How it was run: (§4)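 Agar diffusion (stiff plate) with test substances at 5 mg/mL in grooves, allowed to diffuse into nutrient agar; inoculum 10^9 c.f.u./mL; bacteria incubated 24 h at 35 °C. Read-out: inhibition zone diameter (not sensitive 11–15 mm, sensitive 16–25 mm, highly sensitive >25 mm). Vancomycin and oxacillin as standards; three repeats.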

[6] = tested on: LOX IMVI; assay: Cytotoxicity against human LOXIMVI cells assessed as cell growth at 10^-5 M after 48 hrs by SRB assay; format: functional; details: read-out: Activity; how it was run: as §2
[7] = tested on: Escherichia coli; assay: Antibacterial activity against Escherichia coli at 1 to 5 mg/mL after 24 hrs by stiff-plate agar-diffusion method; format: functional, organism-based; how it was run: as §4
[8] = tested on: Photobacterium leiognathi; assay: Antibacterial activity against Photobacterium leiognathi Sh1 assessed as inhibition of bacterial luminescence at 0.025 mg/mL after 10 mins by bioluminometry-based acute action test; format: functional; parameters: scale not given: the % may be the effect or the level left
How it was run: (§5)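 Marine P. leiognathi Sh1 (Azov Sea shrimp isolate) diluted in chloride solution to 10^5 cells/mL; compounds suspended in DMSO mixed with 1 mL bacterial suspension. Acute test: 10 min at 25 °C, then bioluminescence measured by bioluminometer as % of compound-free control. Tetracycline reference.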

[9] = tested on: Photobacterium leiognathi; assay: Antibacterial activity against Photobacterium leiognathi Sh1 assessed as inhibition of bacterial luminescence at 0.25 mg/mL after 10 mins by bioluminometry-based acute action test; format: functional; parameters: scale not given: the % may be the effect or the level left; how it was run: as §5
[10] = tested on: PC-3; assay: Cytotoxicity against human PC3 cells assessed as cell growth at 10^-5 M after 48 hrs by SRB assay; format: functional; details: PC-3, 48 h, read-out: Activity; how it was run: as §1
[11] = tested on: HL-60(TB); assay: Cytotoxicity against human HL-60(TB) cells assessed as cell growth at 10^-5 M after 48 hrs by SRB assay; format: functional; details: HL-60, 48 h, read-out: Activity
How it was run: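 NCI one-dose primary screen on the 60-line human tumour panel. Cells were inoculated and preincubated 24–48 h. Compound was added at 10^-5 M with 48 h continuous exposure. Sulforhodamine B protein staining was read spectrophotometrically. Results are percent growth relative to untreated control cells.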

[12] = tested on: NCI-H522; assay: Cytotoxicity against human NCI-H522 cells assessed as cell growth at 10^-5 M after 48 hrs by SRB assay; format: functional; details: NCI-H522, 48 h, read-out: Activity; how it was run: as §1
[13] = tested on: Photobacterium leiognathi; assay: Antibacterial activity against Photobacterium leiognathi Sh1 assessed as inhibition of bacterial luminescence at 0.1 mg/mL after 10 mins by bioluminometry-based acute action test; format: functional; parameters: scale not given: the % may be the effect or the level left; how it was run: as §5
[14] = tested on: Photobacterium leiognathi; assay: Antibacterial activity against Photobacterium leiognathi Sh1 assessed as inhibition of bacterial luminescence at 0.1 mg/mL after 10 mins by bioluminometry-based chronic action test; format: functional; parameters: scale not given: the % may be the effect or the level left; details: in the assay text read “after 16 to 18 hrs” for “after 10 mins”; how it was run: as §3
[15] = tested on: HCC 2998; assay: Cytotoxicity against human HCC2998 cells assessed as cell growth at 10^-5 M after 48 hrs by SRB assay; format: functional; details: HCC 2998, 48 h, read-out: Activity; how it was run: as §2
[16] = tested on: SK-MEL-5; assay: Cytotoxicity against human SK-MEL-5 cells assessed as cell growth at 10^-5 M after 48 hrs by SRB assay; format: functional; details: SK-MEL-5, 48 h, read-out: Activity; how it was run: as §1
[17] = tested on: UO-31; assay: Cytotoxicity against human UO31 cells assessed as cell growth at 10^-5 M after 48 hrs by SRB assay; format: functional; details: UO-31, 48 h, read-out: Activity; how it was run: as §1
[18] = tested on: SNB-75; assay: Cytotoxicity against human SNB75 cells assessed as cell growth at 10^-5 M after 48 hrs by SRB assay; format: functional; details: SNB-75, 48 h, read-out: Activity; how it was run: as §1
[19] = tested on: Photobacterium leiognathi; assay: Antibacterial activity against Photobacterium leiognathi Sh1 assessed as inhibition of bacterial luminescence at 0.25 mg/mL after 10 mins by bioluminometry-based chronic action test; format: functional; parameters: scale not given: the % may be the effect or the level left; details: in the assay text read “after 16 to 18 hrs” for “after 10 mins”; how it was run: as §3
[20] = tested on: MOLT-4; assay: Cytotoxicity against human MOLT4 cells assessed as cell growth at 10^-5 M after 48 hrs by SRB assay; format: functional; details: MOLT-4, 48 h, read-out: Activity; how it was run: as §1
[21] = tested on: Aspergillus niger; assay: Antifungal activity against Aspergillus niger at 1 to 5 mg/mL after 48 to 72 hrs by stiff-plate agar-diffusion method; format: functional, organism-based
How it was run: (§6)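 Fungal plates run by stiff-plate agar diffusion, substances applied to grooves at 5 mg/mL; 10^9 c.f.u./mL cells; incubation 48–72 h at 28–30 °C. Inhibition zone diameter scored (11–15 mm not sensitive, 16–25 mm sensitive, >25 mm highly sensitive). Nystatin standard; experiments done three times.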

[22] = tested on: Photobacterium leiognathi; assay: Antibacterial activity against Photobacterium leiognathi Sh1 at 0.1 to 0.25 ug/mL; format: functional, organism-based
[23] = tested on: Mycobacterium; assay: Antibacterial activity against Mycobacterium luteum at 1 to 5 mg/mL after 24 hrs by stiff-plate agar-diffusion method; format: functional, organism-based; how it was run: as §4
[24] = tested on: A549; assay: Cytotoxicity against human A549 cells assessed as cell growth at 10^-5 M after 48 hrs by SRB assay; format: functional; details: A549, 48 h, read-out: Activity; how it was run: as §2
[25] = tested on: K562; assay: Cytotoxicity against human K562 cells assessed as cell growth at 10^-5 M after 48 hrs by SRB assay; format: functional; details: K562, 48 h, read-out: Activity; how it was run: as §2
[26] = tested on: Yamadazyma tenuis; assay: Antifungal activity against Candida tenuis at 1 to 5 mg/mL after 48 to 72 hrs by stiff-plate agar-diffusion method; format: functional, organism-based; how it was run: as §6
[27] = tested on: CAKI-1; assay: Cytotoxicity against human Caki1 cells assessed as cell growth at 10^-5 M after 48 hrs by SRB assay; format: functional; details: CAKI-1, 48 h, read-out: Activity; how it was run: as §2

**Q.** How did the growth at 10 µM [1] turn out when `COc1ccc(-c2nn3c(SCC(=O)O)nc4ccccc4c3nc2=O)cc1` was run?
**A.** 65.8%

**Q.** And the growth at 10 µM [2]?
**A.** 89.9%

**Q.** What about the Activity [3] of the same compound?
**A.** 88.9%

**Q.** What about the growth at 10 µM [4] of the same compound?
**A.** 90.7%

**Q.** And the Activity [5]?
**A.** inactive

**Q.** And the growth at 10 µM [6]?
**A.** 86.9%

**Q.** And the Activity [7]?
**A.** inactive

**Q.** And the Activity [8]?
**A.** 105%

**Q.** What about the Activity [9] of the same compound?
**A.** 0%

**Q.** And the growth at 10 µM [10]?
**A.** 91.7%

**Q.** And the growth at 10 µM [11]?
**A.** 63.5%

**Q.** And the growth at 10 µM [12]?
**A.** 94.9%

**Q.** What about the Activity [13] of the same compound?
**A.** 80%

**Q.** And the Activity [14]?
**A.** 191.5%

**Q.** What about the growth at 10 µM [15] of the same compound?
**A.** 94.7%

**Q.** And the growth at 10 µM [16]?
**A.** 95.4%

**Q.** What about the growth at 10 µM [17] of the same compound?
**A.** 91.6%

**Q.** And the growth at 10 µM [18]?
**A.** 93.9%

**Q.** And the Activity [19]?
**A.** 45%

**Q.** What about the growth at 10 µM [20] of the same compound?
**A.** 84.8%

**Q.** And the Activity [21]?
**A.** inactive

**Q.** What about the Activity [22] of the same compound?
**A.** inactive

**Q.** What about the Activity [23] of the same compound?
**A.** inactive

**Q.** What about the growth at 10 µM [24] of the same compound?
**A.** 95.9%

**Q.** And the growth at 10 µM [25]?
**A.** 80.9%

**Q.** And the Activity [26]?
**A.** inactive

**Q.** And the growth at 10 µM [27]?
**A.** 91.4%
